Reference: ChEMBL document CHEMBL3616402, “A novel series of indazole-/indole-based glucagon receptor antagonists” (Bioorg Med Chem Lett, 2015)

Columns and labels:
Glucagon receptor [1] = biological target: T1, Glucagon receptor (Homo sapiens, UniProt P47871); test: Displacement of [125I]glucagon from human glucagon receptor expressed in CHO cell membranes
Method in brief: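 Binding: displacement of [125I]glucagon from human GCGR in membranes prepared from a CHO cell line stably expressing hGCGR; IC50 reported in nM.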

Glucagon receptor [2] = biological target: T1, Glucagon receptor; test: Antagonist activity against human glucagon receptor expressed in CHO cells assessed as reduction in glucagon-induced cAMP production; format: functional, cell-based
Homo sapiens = species on record: Homo sapiens; test: Selectivity index, ratio of IC50 for human glucose dependent insulinotropic peptide receptor to IC50 for human glucagon receptor
[3] = biological target: T2, Gastric inhibitory polypeptide receptor (Homo sapiens, UniProt P48546); test: Antagonist activity against human glucose dependent insulinotropic peptide receptor by cAMP accumulation assay; format: functional
T2 sequence (P48546 whole entry): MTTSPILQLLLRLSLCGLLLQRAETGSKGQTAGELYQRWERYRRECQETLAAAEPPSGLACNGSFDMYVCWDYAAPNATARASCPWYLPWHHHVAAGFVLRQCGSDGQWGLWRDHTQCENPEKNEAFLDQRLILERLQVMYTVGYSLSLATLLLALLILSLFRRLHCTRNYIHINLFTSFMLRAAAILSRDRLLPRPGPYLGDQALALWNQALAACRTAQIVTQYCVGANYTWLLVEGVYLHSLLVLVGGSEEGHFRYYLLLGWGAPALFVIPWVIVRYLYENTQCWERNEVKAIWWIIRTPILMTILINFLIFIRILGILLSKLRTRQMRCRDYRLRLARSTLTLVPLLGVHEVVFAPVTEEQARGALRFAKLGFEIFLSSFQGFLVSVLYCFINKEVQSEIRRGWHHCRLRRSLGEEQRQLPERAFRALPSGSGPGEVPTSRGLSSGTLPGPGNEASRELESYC
Method in brief: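 Selectivity counter-screen: cAMP production measured in CHO cells expressing human GIPR; IC50 (potency) determined.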

[4] = Volume of distribution at steady state in Wistar rat at 0.5 mg/kg, iv or 2 mg/kg, po; format: ADME, organism-based; settings: in vivo, read-out: Vdss
Method in brief: (§1)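 Wistar rats given 0.5 mg/kg iv and 2 mg/kg po; plasma concentration–time profiles used to derive plasma clearance, steady-state volume of distribution, half-life and dose-normalized AUC (µM·h·kg/mg).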

Rattus norvegicus = test: Dose normalized AUC in Wistar rat at 0.5 mg/kg, iv or 2 mg/kg, po; format: ADME, organism-based; settings: in vivo; method in brief: as §1
[5] = Plasma clearance in Wistar rat at 0.5 mg/kg, iv or 2 mg/kg, po; format: ADME, organism-based; method in brief: as §1
[6] = Oral bio availability in Wistar rat 2 mg/kg; format: ADME, organism-based; settings: in vivo
Method in brief: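 Oral bioavailability from Wistar rats dosed 2 mg/kg po with 0.5 mg/kg iv reference dose; F (%) from plasma exposure.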

[7] = Half life in Wistar rat at 0.5 mg/kg, iv or 2 mg/kg, po; format: ADME, organism-based; settings: in vivo; method in brief: as §1

T1 sequence (P47871 whole entry): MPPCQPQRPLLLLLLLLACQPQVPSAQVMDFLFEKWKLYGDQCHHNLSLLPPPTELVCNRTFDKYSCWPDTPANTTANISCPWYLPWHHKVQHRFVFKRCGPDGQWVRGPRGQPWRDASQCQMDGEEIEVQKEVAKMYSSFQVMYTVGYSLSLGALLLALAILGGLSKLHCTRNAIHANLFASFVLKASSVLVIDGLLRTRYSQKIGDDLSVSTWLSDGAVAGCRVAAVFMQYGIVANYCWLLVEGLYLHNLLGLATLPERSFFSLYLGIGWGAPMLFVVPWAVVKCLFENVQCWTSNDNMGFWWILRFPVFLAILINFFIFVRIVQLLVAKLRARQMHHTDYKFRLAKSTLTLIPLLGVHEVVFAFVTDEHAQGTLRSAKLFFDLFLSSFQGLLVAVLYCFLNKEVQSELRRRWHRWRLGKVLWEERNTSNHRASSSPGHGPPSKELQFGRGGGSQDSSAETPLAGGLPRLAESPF

Compound	IC50 (Glucagon receptor [1])	IC50 (Glucagon receptor [2])	other results
CCCCC(c1ccc(C(=O)NCCC(=O)O)cc1)n1nc(-c2cc(C(F)(F)F)ccc2OC)c2ccc(-c3cc(F)cc(Cl)c3)cc21 (centres undefined)	7 nM	46 nM	–
CCCC(c1ccc(C(=O)NCCC(=O)O)cc1)n1nc(-c2cc(C(F)(F)F)ccc2OC)c2cccc(-c3ccc(OC)cc3)c21 (centres undefined)	1700 nM	2700 nM	–
CCCC(c1ccc(C(=O)NCCC(=O)O)cc1)n1nc(-c2cc(C(F)(F)F)ccc2OC)c2cc(-c3ccc(C)cc3)ccc21 (centres undefined)	7 nM	17 nM	–
CC(c1ccc(C(=O)NCCC(=O)O)cc1)n1nc(-c2cc(F)c(F)c(F)c2)c2ccc(-c3ccc(OC(F)(F)F)cc3)cc21 (centres undefined)	6 nM	20 nM	–
CCC(c1ccc(C(=O)NCCC(=O)O)cc1)n1nc(-c2cc(C(F)(F)F)ccc2OC)c2ccc(-c3ccc(C)cc3)cc21 (centres undefined)	4 nM	21 nM	–
CCCC(c1ccc(C(=O)NCCC(=O)O)cc1)n1cc(-c2cc(C(F)(F)F)ccc2OC)c2ccc(-c3ccc(C)cc3)cc21 (racemic)	4 nM	48 nM	–
COc1ccc(C(F)(F)F)cc1-c1nn(C(c2ccc(C(=O)NCCC(=O)O)cc2)C(C)C)c2cc(-c3ccc(C)cc3)ccc12 (centres undefined)	4 nM	69 nM	–
CCCCC(c1ccc(C(=O)NCCC(=O)O)cc1)n1nc(-c2cc(C(F)(F)F)ccc2OC)c2ccc(-c3ccc(OC)cc3Cl)cc21 (centres undefined)	4 nM	18 nM	–
CCCCC(c1ccc(C(=O)NCCC(=O)O)cc1)n1nc(-c2cc(C(F)(F)F)ccc2OC)c2ccc(-c3ccccc3)cc21 (centres undefined)	3 nM	18 nM	–
CCCC(c1ccc(C(=O)NCCC(=O)O)cc1)n1cc(-c2cc(C(F)(F)F)ccc2OC)c2ccc(-c3ccc(OC)cc3)cc21 (racemic)	8 nM	130 nM	–
CCCC(c1ccc(C(=O)NCCC(=O)O)cc1)n1nc(-c2cc(C(F)(F)F)ccc2OC)c2ccc(-c3ccc(C)cc3)cc21 (centres undefined)	2 nM	5 nM	–
CCCCC(c1ccc(C(=O)NCCC(=O)O)cc1)n1nc(-c2cc(C(F)(F)F)ccc2OC)c2ccc(-c3ccc(OC)cc3)cc21 (centres undefined)	1.9 nM	14 nM	Ratio IC50 (Homo sapiens): 79; IC50 [3]: 1100 nM; Vd [4]: 0.67 L/kg; AUC/dose (Rattus norvegicus): 4 µM·kg·h/mg; clearance [5]: 1.7 mL/min/kg; bioavailability [6]: 27%; half-life [7]: 6.4 h
CCCCC(c1ccc(C(=O)NCCC(=O)O)cc1)n1nc(-c2cc(C(F)(F)F)ccc2OC)c2ccc(-c3ccc(C(F)(F)F)cc3)cc21 (centres undefined)	1.6 nM	14 nM	–
CCCCC(c1ccc(C(=O)NCCC(=O)O)cc1)n1nc(-c2cc(C(F)(F)F)ccc2OC)c2ccc(-c3ccc(C)s3)cc21 (centres undefined)	4 nM	18 nM	–
CCCC(c1ccc(C(=O)NCCC(=O)O)cc1)n1nc(-c2cc(C(F)(F)F)ccc2OC)c2cccc(-c3ccc(C)cc3)c21 (centres undefined)	780 nM	3800 nM	–
COc1ccc(C(F)(F)F)cc1-c1nn(Cc2ccc(C(=O)NCCC(=O)O)cc2)c2cc(-c3ccc(C)cc3)ccc12	39 nM	140 nM	–
CC(c1ccc(C(=O)NCCC(=O)O)cc1)n1nc(-c2ccc(C(=O)N(C)C)cc2)c2ccc(-c3ccc(OC(F)(F)F)cc3)cc21 (centres undefined)	40 nM	210 nM	–
CCCCC(c1ccc(C(=O)NCCC(=O)O)cc1)n1nc(-c2cc(C(F)(F)F)ccc2OC)c2ccc(-c3ccc(OC)nc3)cc21 (centres undefined)	3.4 nM	24 nM	–
CCCC(c1ccc(C(=O)NCCC(=O)O)cc1)n1nc(-c2cc(C(F)(F)F)ccc2OC)c2ccc(-c3ccc(OC)cc3)cc21 (centres undefined)	4 nM	11 nM	–
CCCCC(c1ccc(C(=O)NCCC(=O)O)cc1)n1nc(-c2cc(C(F)(F)F)ccc2OC)c2ccc(-c3ccc(OC)c(F)c3)cc21 (centres undefined)	1.5 nM	18 nM	–
CCCCC(c1ccc(C(=O)NCCC(=O)O)cc1)n1nc(-c2cc(C(F)(F)F)ccc2OC)c2ccc(-c3ccc(SC)cc3)cc21 (centres undefined)	1.5 nM	9 nM	–
CCCCC(c1ccc(C(=O)NCCC(=O)O)cc1)n1nc(-c2cc(C(F)(F)F)ccc2OC)c2ccc(-c3ccc(C)cc3)cc21 (centres undefined)	2.6 nM	6.6 nM	Ratio IC50 (Homo sapiens): 150; IC50 [3]: 1000 nM; Vd [4]: 1 L/kg; AUC/dose (Rattus norvegicus): 1.2 µM·kg·h/mg; clearance [5]: 3.9 mL/min/kg; bioavailability [6]: 17%; half-life [7]: 4 h
CCCC(c1ccc(C(=O)NCCC(=O)O)cc1)n1nc(-c2cc(C(F)(F)F)ccc2OC)c2cc(-c3ccc(OC)cc3)ccc21 (centres undefined)	10 nM	26 nM	–
CCCCC(c1ccc(C(=O)NCCC(=O)O)cc1)n1nc(-c2cc(C(F)(F)F)ccc2OC)c2ccc(-c3cc(F)c(F)c(F)c3)cc21 (centres undefined)	3.5 nM	26 nM	–
CCCC(c1ccc(C(=O)NCCC(=O)O)cc1)n1cc(-c2cc(C(F)(F)F)ccc2OC)c2ccc(-c3ccc(OC(F)(F)F)cc3)nc21 (centres undefined)	12 nM	360 nM	–

Continued, in another order:

IC50 (Glucagon receptor [1])	IC50 (Glucagon receptor [2])	Compound	other results
3 nM	36 nM	COc1ccc(Cl)cc1-c1nn(C(C)c2ccc(C(=O)NCCC(=O)O)cc2)c2cc(-c3ccc(OC(F)(F)F)cc3)ccc12 (centres undefined)	–
10 nM	140 nM	CC(c1ccc(C(=O)NCCC(=O)O)cc1)n1nc(-c2cc(F)ccc2Cl)c2ccc(-c3ccc(OC(F)(F)F)cc3)cc21 (centres undefined)	–
7 nM	52 nM	CC(c1ccc(C(=O)NCCC(=O)O)cc1)n1nc(-c2cc(F)cc(F)c2F)c2ccc(-c3ccc(OC(F)(F)F)cc3)cc21 (centres undefined)	–
5 nM	120 nM	CC(c1ccc(C(=O)NCCC(=O)O)cc1)n1nc(-c2cc(C(F)(F)F)ccc2F)c2ccc(-c3ccc(OC(F)(F)F)cc3)cc21 (centres undefined)	–
8 nM	41 nM	CC(c1ccc(C(=O)NCCC(=O)O)cc1)n1nc(-c2ccc(Cl)cc2Cl)c2ccc(-c3ccc(OC(F)(F)F)cc3)cc21 (centres undefined)	–
50 nM	100 nM	COc1cncc(-c2nn(C(C)c3ccc(C(=O)NCCC(=O)O)cc3)c3cc(-c4ccc(OC(F)(F)F)cc4)ccc23)c1 (centres undefined)	–
2 nM	220 nM	CC(c1ccc(C(=O)NCCC(=O)O)cc1)n1nc(-c2cc(Cl)ccc2C(N)=O)c2ccc(-c3ccc(OC(F)(F)F)cc3)cc21 (centres undefined)	–
72 nM	77 nM	COc1ncccc1-c1nn(C(C)c2ccc(C(=O)NCCC(=O)O)cc2)c2cc(-c3ccc(OC(F)(F)F)cc3)ccc12 (centres undefined)	–
4 nM	37 nM	COc1cc(F)c(F)cc1-c1nn(C(C)c2ccc(C(=O)NCCC(=O)O)cc2)c2cc(-c3ccc(OC(F)(F)F)cc3)ccc12 (centres undefined)	–
0.8 nM	8 nM	CCCCC(c1ccc(C(=O)NCCC(=O)O)cc1)n1nc(-c2cc(C(F)(F)F)ccc2OC)c2ccc(-c3ccc(OC(F)(F)F)cc3)cc21 (centres undefined)	Ratio IC50 (Homo sapiens): 94; IC50 [3]: 750 nM; Vd [4]: 0.72 L/kg; AUC/dose (Rattus norvegicus): 0.3 µM·kg·h/mg; clearance [5]: 7.5 mL/min/kg; bioavailability [6]: 9%; half-life [7]: 4.7 h
7 nM	11 nM	COc1ccc(OC(F)(F)F)cc1-c1nn(C(C)c2ccc(C(=O)NCCC(=O)O)cc2)c2cc(-c3ccc(OC(F)(F)F)cc3)ccc12 (centres undefined)	–
1 nM	5.6 nM	CCCC(c1ccc(C(=O)NCCC(=O)O)cc1)n1nc(-c2cc(C(F)(F)F)ccc2OC)c2ccc(-c3ccc(OC(F)(F)F)cc3)cc21 (centres undefined)	Ratio IC50 (Homo sapiens): 250; IC50 [3]: 1400 nM; Vd [4]: 1.3 L/kg; AUC/dose (Rattus norvegicus): 2 µM·kg·h/mg; clearance [5]: 2.2 mL/min/kg; bioavailability [6]: 19%; half-life [7]: 9.7 h
4 nM	44 nM	CC(c1ccc(C(=O)NCCC(=O)O)cc1)n1nc(-c2ccc(Cl)c(F)c2)c2ccc(-c3ccc(OC(F)(F)F)cc3)cc21 (centres undefined)	–
3 nM	56 nM	CC(c1ccc(C(=O)NCCC(=O)O)cc1)n1nc(-c2cc(Cl)cc(C(F)(F)F)c2)c2ccc(-c3ccc(OC(F)(F)F)cc3)cc21 (centres undefined)	–
35 nM	84 nM	COc1nccc(-c2nn(C(C)c3ccc(C(=O)NCCC(=O)O)cc3)c3cc(-c4ccc(OC(F)(F)F)cc4)ccc23)n1 (centres undefined)	–
110 nM	760 nM	COc1ccncc1-c1nn(C(C)c2ccc(C(=O)NCCC(=O)O)cc2)c2cc(-c3ccc(OC(F)(F)F)cc3)ccc12 (centres undefined)	–
26 nM	65 nM	COc1ccc(-c2nn(C(C)c3ccc(C(=O)NCCC(=O)O)cc3)c3cc(-c4ccc(OC(F)(F)F)cc4)ccc23)cn1 (centres undefined)	–
15 nM	43 nM	CC(c1ccc(C(=O)NCCC(=O)O)cc1)n1nc(-c2ccc(C#N)cc2)c2ccc(-c3ccc(OC(F)(F)F)cc3)cc21 (centres undefined)	–
